The source made the active and inactive calls. The calls are words filed in the database; no cut-off is given here.
Experiments:
Type in all cases: cell-based
[1] = target: T1, Palmitoleoyl-protein carboxylesterase NOTUM (Homo sapiens, UniProt Q6P988); test: Inhibition of NOTUM in human SW620 cells conditioned medium at 0.01 to 1 uM measured after 30 mins by rhodamine-azide reporter tagged based SDS-PAGE fluorescence analysis; details: 0.5 h
T1 sequence (Q6P988 whole entry): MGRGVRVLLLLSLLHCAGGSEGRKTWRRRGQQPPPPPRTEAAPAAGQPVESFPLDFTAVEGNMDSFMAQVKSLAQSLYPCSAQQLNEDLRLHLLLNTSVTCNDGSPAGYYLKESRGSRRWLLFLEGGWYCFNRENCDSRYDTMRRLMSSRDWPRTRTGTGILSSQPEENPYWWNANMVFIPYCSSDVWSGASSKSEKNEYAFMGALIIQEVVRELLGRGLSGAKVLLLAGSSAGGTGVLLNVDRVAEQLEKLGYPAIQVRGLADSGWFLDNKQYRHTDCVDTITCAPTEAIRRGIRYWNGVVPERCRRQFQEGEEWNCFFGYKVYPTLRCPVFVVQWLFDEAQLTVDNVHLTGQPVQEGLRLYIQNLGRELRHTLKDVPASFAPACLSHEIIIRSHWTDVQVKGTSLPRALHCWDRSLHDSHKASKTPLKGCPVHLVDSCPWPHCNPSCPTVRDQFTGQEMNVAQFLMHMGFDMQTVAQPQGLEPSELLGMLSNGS
In short: (§1)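 Alkyne probe analogue was added to SW620 conditioned medium or cellular lysate for 30 min at 37 °C. Samples were clicked to a rhodamine-azide tag by copper-mediated azide–alkyne cycloaddition, then read by SDS-PAGE and in-gel fluorescence.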

[2] = target: T2, Monoacylglycerol lipase ABHD6 (Homo sapiens) (UniProt Q9BV23); test: Inhibition of ABHD6 in human SW620 cells at 0.1 uM after 30 mins by rhodamine-azide reporter tagged based SDS-PAGE fluorescence analysis; in short: as §1
T2 sequence (whole entry): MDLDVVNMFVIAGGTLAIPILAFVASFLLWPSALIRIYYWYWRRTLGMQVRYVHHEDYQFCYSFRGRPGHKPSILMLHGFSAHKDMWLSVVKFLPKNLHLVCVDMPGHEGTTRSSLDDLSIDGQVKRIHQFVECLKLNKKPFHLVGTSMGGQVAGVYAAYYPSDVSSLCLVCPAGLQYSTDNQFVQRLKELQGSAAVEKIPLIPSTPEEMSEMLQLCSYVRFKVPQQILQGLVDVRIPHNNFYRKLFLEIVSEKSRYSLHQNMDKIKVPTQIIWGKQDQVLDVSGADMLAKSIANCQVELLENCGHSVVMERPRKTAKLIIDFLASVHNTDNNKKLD

[3] = target: T1, Palmitoleoyl-protein carboxylesterase NOTUM; test: Inhibition of rhodamine-tagged FP probe binding to NOTUM in human SW620 cells conditioned medium at 0.01 to 1 uM pretreated for 30 mins followed by rhodamine-tagged FP probe addition and measured after 30 mins by SDS-PAGE fluorescence analysis; details: 0.5 h
[4] = target: T2, Monoacylglycerol lipase ABHD6 (Homo sapiens); test: Inhibition of rhodamine-tagged FP probe binding to ABHD6 in human SW620 cells at 0.1 uM pretreated for 30 mins followed by rhodamine-tagged FP probe addition and measured after 30 mins by SDS-PAGE fluorescence analysis
[5] = target: T1, Palmitoleoyl-protein carboxylesterase NOTUM; test: Inhibition of rhodamine-tagged FP probe binding to NOTUM in human SW620 cells conditioned media at 0.1 to 3 uM pretreated for 30 mins followed by rhodamine-tagged FP probe addition and measured after 30 mins by SDS-PAGE fluorescence analysis; details: 0.5 h
[6] = target: T2, Monoacylglycerol lipase ABHD6 (Homo sapiens); test: Inhibition of rhodamine-tagged FP probe binding to ABHD6 in human SW620 cells at 0.1 to 10 uM pretreated for 2 hrs followed by rhodamine-tagged FP probe addition and measured after 30 mins by SDS-PAGE fluorescence analysis
In short: (§2)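 SW620 cells were treated in situ with compound at the stated concentrations for 2 h at 37 °C. Soluble and membrane proteomes were then labeled with the PPT1-directed probe ABC45 or FP-Rh. Competition was read by SDS-PAGE and in-gel fluorescence scanning.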

[7] = target: T1, Palmitoleoyl-protein carboxylesterase NOTUM; test: Inhibition of rhodamine-tagged FP probe binding to NOTUM in human SW620 cells conditioned media pretreated for 30 mins followed by rhodamine-tagged FP probe addition and measured after 30 mins by SDS-PAGE fluorescence analysis
[8] = target: T3, Palmitoyl-protein thioesterase 1 (Homo sapiens) (UniProt P50897); test: Inhibition of ABC45 probe binding to PPT1 in human SW620 cells at 0.1 to 10 uM pretreated for 2 hrs followed by ABC45 probe addition and measured after 30 mins by rhodamine-azide reporter tagged based SDS-PAGE fluorescence analysis; in short: as §2
T3 sequence (whole entry): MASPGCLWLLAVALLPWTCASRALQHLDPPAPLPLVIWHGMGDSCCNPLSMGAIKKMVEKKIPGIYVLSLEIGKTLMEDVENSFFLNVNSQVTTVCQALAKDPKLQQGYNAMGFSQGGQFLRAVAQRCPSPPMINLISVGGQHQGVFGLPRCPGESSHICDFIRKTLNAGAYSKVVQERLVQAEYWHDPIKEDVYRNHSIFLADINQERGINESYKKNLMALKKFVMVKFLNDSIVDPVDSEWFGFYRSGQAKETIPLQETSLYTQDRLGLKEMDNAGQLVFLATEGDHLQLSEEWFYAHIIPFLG

[9] = target: T1, Palmitoleoyl-protein carboxylesterase NOTUM; test: Inhibition of rhodamine-tagged FP probe binding to recombinant human C-terminal FLAG-tagged NOTUM expressed in HEK293T cells pretreated for 30 mins followed by rhodamine-tagged FP probe addition and measured after 30 mins by SDS-PAGE fluorescence analysis
[10] = target: T1, Palmitoleoyl-protein carboxylesterase NOTUM; test: Inhibition of NOTUM in human SW620 cells conditioned medium at 10 uM after 1 hr by FP-biotin probe based LC-MS analysis relative to control
In short: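 SW620 conditioned medium was treated with compound (0.5 or 10 μM) or DMSO for 1 h at 37 °C. Peptides were labeled with light (compound) or heavy (DMSO) formaldehyde, combined and analyzed by MS. Values are light/heavy median peptide ratios from two independent experiments, ±SEM.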

[11] = target: T2, Monoacylglycerol lipase ABHD6 (Homo sapiens); test: Inhibition of ABHD6 in human SW620 cells at 10 uM after 2 hrs by FP-biotin probe based LC-MS analysis
[12] = target: T1, Palmitoleoyl-protein carboxylesterase NOTUM; test: Inhibition of NOTUM in human SW620 cells conditioned medium assessed as preservation of Wnt3A activity pretreated for 1 hr followed by Wnt3A producing L-cell addition for 2 hrs and subsequent […]-STF cell addition and measured after 24 hrs by luciferase reporter gene assay

SMILES | inhibition (INH) [5] | IC50 [7] [nM] | inhibition [8] | further results
C#CCN1CCN(C(=O)ON2C(=O)C3CN(Cc4ccc(Cl)cc4)CCN3C2=O)c2ccccc21 (centres undefined) |  |  |  | inhibition (INH) [1]: Active; inhibition [2]: inactive; inhibition (INH) [3]: Active; inhibition [4]: inactive
O=C1C2CN(Cc3ccc(Oc4ccccc4)nc3)CCN2C(=O)N1OC(=O)N1CCOc2ccccc21 (centres undefined) |  |  | inactive | IC50 [9]: 1510 nM
O=C(c1ccc(Cl)cc1)N1CCN2C(=O)N(OC(=O)N3CCOc4ccccc43)C(=O)C2C1 (centres undefined) |  | > 10000 |  | inhibition (INH) [10]: Not Active; inhibition [11]: Active; IC50 [12]: > 5000 nM

Now from value to compound, other results behind:

inhibition (INH) [5] | IC50 [7] [nM] | inhibition [8] | SMILES | further results
Active | 290 | Active | COc1ccc(N2CCN(C(=O)ON3C(=O)C4CN(Cc5ccc(Cl)cc5)CCN4C3=O)CC2)cc1 (centres undefined) | inhibition [6]: Active
 |  | inactive | O=C1C2CN(Cc3ccc(Cl)cc3)CCN2C(=O)N1OC(=O)N1CCOc2ccccc21 (centres undefined) | 
Not Active | > 10000 |  | COc1ccc(N2CCN(C(=O)ON3C(=O)C4CN(Cc5cccc(Cl)c5)CCN4C3=O)CC2)cc1 (centres undefined) | 
Active | 200 |  | COc1ccc(N2CCN(C(=O)ON3C(=O)C4CN(Cc5ccccc5Cl)CCN4C3=O)CC2)cc1 (centres undefined) | 

Source: ChEMBL document CHEMBL4145632, “Selective Irreversible Inhibitors of the Wnt-Deacylating Enzyme NOTUM Developed by Activity-Based Protein Profiling” (ACS Med Chem Lett, 2018)
